Source: ChEMBL document CHEMBL3588765, “Synthesis and molecular docking of 1,2,3-triazole-based sulfonamides as aromatase inhibitors” (Bioorg Med Chem, 2015)
Converted amounts (≈) assume the structure as drawn.

How the values were obtained:
[1] = system: Vero; assay: Cytotoxicity against african green monkey Vero cells after 4 days by green fluorescent protein detection method; assay type: cell-based; settings: Chlorocebus sabaeus, 96 h
[2] = target: T1, Aromatase (Homo sapiens, UniProt P11511); assay: Inhibition of CYP19 (unknown origin) using O-benzyl fluorescein benzyl ester substrate preincubated for 10 mins by fluorimetric analysis relative to control
T1 sequence (P11511 whole entry): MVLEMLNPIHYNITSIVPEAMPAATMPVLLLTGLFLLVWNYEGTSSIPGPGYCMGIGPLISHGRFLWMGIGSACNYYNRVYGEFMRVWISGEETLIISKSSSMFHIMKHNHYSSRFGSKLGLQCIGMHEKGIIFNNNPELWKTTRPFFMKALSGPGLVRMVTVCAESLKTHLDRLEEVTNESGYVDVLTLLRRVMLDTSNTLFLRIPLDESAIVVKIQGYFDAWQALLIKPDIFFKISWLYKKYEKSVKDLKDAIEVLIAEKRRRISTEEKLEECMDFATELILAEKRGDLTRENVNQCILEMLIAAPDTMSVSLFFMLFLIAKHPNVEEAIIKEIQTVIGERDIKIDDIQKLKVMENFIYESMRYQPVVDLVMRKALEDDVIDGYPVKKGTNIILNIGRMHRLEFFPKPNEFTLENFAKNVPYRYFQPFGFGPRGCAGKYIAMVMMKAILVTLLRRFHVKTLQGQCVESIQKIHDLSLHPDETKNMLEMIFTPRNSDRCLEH
Summary of the method: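 CYP19 was assayed with dibenzylfluorescein (DBF) as substrate. DBF is dealkylated by the enzyme and hydrolysed to fluorescein. Cofactor mix was 50 mM phosphate buffer pH 7.4 with an NADPH-generating system (NADP⁺, glucose-6-phosphate, MgCl₂, glucose-6-phosphate dehydrogenase). This mix was preincubated 10 min at 37 °C. Enzyme/substrate mixture (16 pmol/mL CYP19 stock, 0.2 mM DBF stock) and test sample were then added.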

[3] = Selectivity index, ratio of IC50 for african green monkey Vero cells to IC50 for CYP19 (unknown origin)
Summary of the method: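 Selectivity index was calculated as the IC₅₀ in GFP-Vero cells (4-day fluorescence assay) divided by the IC₅₀ in the DBF-based CYP19 fluorescence assay.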

[4] = Solubility of the compound in phosphate buffer at pH 7.4 medium; assay type: physicochemical

SMILES	IC50 [1] [µg/mL]	IC50 [2] [µM]	Ratio IC50 [3]	solubility [4]
O=c1ccc2ccc(OCc3cn(-c4ccc(S(=O)(=O)NCCc5ccccc5)cc4)nn3)cc2o1	> 50	> 12.5	–	–
O=c1cc(OCc2cn(-c3ccc(S(=O)(=O)NCCc4ccccc4)cc3)nn2)c2ccccc2o1	> 50	1.8	>55.27	–
COc1ccc(CCNS(=O)(=O)c2ccc(-n3cc(-c4ccccc4)nn3)cc2)cc1OC	> 50	4.6	>23.4	–
COc1ccc(CCNS(=O)(=O)c2ccc(-n3cc(COc4ccc([N+](=O)[O-])cc4)nn3)cc2)cc1OC	> 50	2.7	>34.32	–
O=S(=O)(NCCc1ccccc1)c1ccc(-n2cc(-c3ccccc3)nn2)cc1	> 50	> 12.5	–	–
O=S(=O)(NCCc1ccccc1)c1ccc(-n2cc(COc3ccccc3)nn2)cc1	> 50	9.4	>12.24	–
O=S(=O)(NCCc1ccccc1)c1ccc(-n2cc(COc3cccc4ccccc34)nn2)cc1	> 50	3.4	>30.35	–
O=S(=O)(NCCc1ccccc1)c1ccc(-n2cc(COc3ccc4ccccc4c3)nn2)cc1	> 50	1.3	>79.37	–
Cc1ccc(OCc2cn(-c3ccc(S(=O)(=O)NCCc4ccccc4)cc3)nn2)cc1	> 50	8	>13.93	–
O=Cc1ccc(OCc2cn(-c3ccc(S(=O)(=O)NCCc4ccccc4)cc3)nn2)cc1	> 50	7.9	>13.68	–
O=[N+]([O-])c1ccc(OCc2cn(-c3ccc(S(=O)(=O)NCCc4ccccc4)cc3)nn2)cc1	> 50	2.9	>35.96	–
Cc1ccccc1OCc1cn(-c2ccc(S(=O)(=O)NCCc3ccccc3)cc2)nn1	> 50	3.4	>32.79	–
CC(=O)c1ccccc1OCc1cn(-c2ccc(S(=O)(=O)N3CCc4ccccc4C3)cc2)nn1	> 50	> 12.5	–	–
O=c1cc(OCc2cn(-c3ccc(S(=O)(=O)N4CCc5ccccc5C4)cc3)nn2)c2ccccc2o1	–	> 12.5	–	–
COc1cc2c(cc1OC)CN(S(=O)(=O)c1ccc(-n3cc(COc4ccccc4C)nn3)cc1)CC2	> 50	> 12.5	–	–
COc1cc2c(cc1OC)CN(S(=O)(=O)c1ccc(-n3cc(COc4ccccc4C(C)=O)nn3)cc1)CC2	–	> 12.5	–	–
COC(=O)c1ccccc1OCc1cn(-c2ccc(S(=O)(=O)N3CCc4cc(OC)c(OC)cc4C3)cc2)nn1	–	> 12.5	–	–
COc1cc2c(cc1OC)CN(S(=O)(=O)c1ccc(-n3cc(COc4ccc([N+](=O)[O-])cc4)nn3)cc1)CC2	> 50	> 12.5	–	–
COc1cc2c(cc1OC)CN(S(=O)(=O)c1ccc(-n3cc(COc4cc(C=O)ccc4OC)nn3)cc1)CC2	> 50	> 12.5	–	–
O=c1ccc2ccc(OCc3cn(-c4cccc(S(=O)(=O)N5CCc6ccccc6C5)c4)nn3)cc2o1	91.5 (≈ 178 µM)	–	–	Insoluble
O=c1cc(OCc2cn(-c3cccc(S(=O)(=O)N4CCc5ccccc5C4)c3)nn2)c2ccccc2o1	> 50	> 12.5	–	–
COc1cc2c(cc1OC)CN(S(=O)(=O)c1cccc(-n3cc(COc4ccc5ccc(=O)oc5c4)nn3)c1)CC2	> 50	0.2	>435.09	–
COc1cc2c(cc1OC)CN(S(=O)(=O)c1cccc(-n3cc(COc4cc(=O)oc5ccccc45)nn3)c1)CC2	86.3 (≈ 150 µM)	1.8	48	–
Cc1c2ccncc2c(C)c2c1[nH]c1ccccc12 [ELLIPTECINE]	1.94 (≈ 7.88 µM)	–	–	–
